# CHO-K1 Ca antag – M1 antagonist counterscreen hit in parental CHO-K1 cells; ATP-induced calcium, Fluo-8 fluorescence; inhibition, % at 3 µM; 360,000 compounds, 0.6% hits; AID 602250;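 active = inhibition above a per-plate cutoff, the plate's mean sample inhibition plus 3 SD, cut at about 24% in these data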;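 also: 0% = DMSO plus EC80 ATP and 100% = DMSO alone without ATP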
# OX1R antag-1 – blocks the human orexin 1 receptor; O43613; CHO/OX1R cells, Fluo-8 calcium fluorescence, orexin A; inhibition, % at 5 µM; 330,000 compounds, 0.43% hits;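 active = inhibition above its plate's threshold, mean inhibition of all tested compounds on the plate plus 3 SD, cut at about 37% in these data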;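 also: 0% = orexin A challenge wells and 100% = SB-334867-A antagonist wells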
# Target sequence (O43613 whole entry, looked up): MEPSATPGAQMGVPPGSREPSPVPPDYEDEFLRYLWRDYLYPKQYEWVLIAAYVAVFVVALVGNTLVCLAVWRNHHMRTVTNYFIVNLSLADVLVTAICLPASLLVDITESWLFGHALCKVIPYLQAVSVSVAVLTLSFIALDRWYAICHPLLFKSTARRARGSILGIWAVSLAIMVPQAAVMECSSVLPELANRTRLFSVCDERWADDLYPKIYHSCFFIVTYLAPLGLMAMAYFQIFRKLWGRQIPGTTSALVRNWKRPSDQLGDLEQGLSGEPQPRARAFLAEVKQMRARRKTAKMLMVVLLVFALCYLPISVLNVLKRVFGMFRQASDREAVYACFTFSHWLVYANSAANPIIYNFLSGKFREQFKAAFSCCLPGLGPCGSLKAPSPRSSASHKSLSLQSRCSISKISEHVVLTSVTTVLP
# CHO-K1 Ca ag – nonselective activator or artifact in parental CHO-K1 cells; 360,000 compounds, 0.48% hits; activation, % at 3 µM; AID 602248; Fluo-8 calcium fluorescence; scaled to maximal ATP response, vehicle zero; in the data active = activation above about 15%;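 also: untransfected CHO-K1 host cells lacking M1 receptor as counterscreen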
# CHO-K1 Ca PAM – M1 PAM counterscreen hit in parental CHO-K1 cells; ATP EC20, Fluo-8 calcium fluorescence; 0% at ATP EC20, 100% at ATP max; activation, % at 3 µM; AID 602247; 360,000 compounds, 0.02% hits;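 active = activation above the run cutoff, the mean activation of all test compounds plus 3 SD, cut at about 40% in these data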;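 also: peak over basal fluorescence ratio in a 140 s read after ATP addition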
# OX1R antag-2 – OX1R (human) antagonism. inhibition, % at 6.6 µM. AID 485270. OX1R-expressing cells, FRET antagonist read-out. 330,000 compounds, 1.8% hits; in the data active = inhibition mostly above about 38%, no sharp cut-off; inactive = mostly below about 40%;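 also: 0% = agonist challenge alone and 100% = reference antagonist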
# CHO parental Ca – counter-screen: ATP calcium response change in parental CHO cells; parental CHO-K1, ATP-induced calcium, Fluo-8 fluorescence; AID 463079; inhibition, % at 5.6 µM; 330,000 compounds, 0.63% hits;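 active = inhibition above that plate's mean sample inhibition plus 3 SD, cut at about 26% in these data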;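 also: 0% = ATP-challenged DMSO wells and 100% = DMSO wells without ATP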
#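 Assay system: parental CHO cells; Read-out basis: percent inhibition of ATP-evoked calcium rise, normalized to controls; Benchmarks: ATP and no-ATP DMSO wells; Compound dosing: single nominal dose of 5.6 µM per compound; Signal: Fluo-8 calcium dye fluorescence; Also added: ATP as calcium-mobilizing challenge; Repeats: singlicate.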
# An asterisk follows results filed as active; / = no result given; ! = not confirmed by another sample. Compounds with a hit are over-represented: about 2.9% of the library has one in this group of screens.
SMILES,CHO-K1 Ca antag,OX1R antag-1,CHO-K1 Ca ag,CHO-K1 Ca PAM,OX1R antag-2,CHO parental Ca
O=C(NCCCN1CCCC1=O)c1cccc(S(=O)(=O)Nc2ccc(Br)cc2)c1,-1,-30,0,-5,12,-21
CCN(CC)S(=O)(=O)c1cccc(NC(=O)CCSc2ccc(Cl)cc2)c1,5,10,10,7,6,48*
CCN(CC(=O)Nc1c(F)cccc1F)C(=O)CCc1nc2sc3c(c2c(=O)[nH]1)CCCC3,-7,-5,1,-7,67*,-3
CC1(C)N([O-])C(c2cccs2)=C[N+]1=O,-4,-5,1,12,7,29*
COC(=O)c1ccccc1-c1ccc(/C=N/NC(=O)c2cc3ccccc3o2)o1,0,-22,4,22,36,-15
CC(=O)Nc1ccc(N2C(=O)c3cccc4c(O)ccc(c34)C2=O)cc1,21,61*,41*,-23,16,58*
Cc1ccc(C)c(NC(=O)Cn2cc(C(=O)C3CC3)c3ccccc32)c1,25*,-29,3,6,17,-24
COc1ccc(CCNC(=O)COc2ncnc3cc([N+](=O)[O-])ccc23)cc1,12,-25,0,-12,53*,-4
CC(=O)Nc1ccc(S(=O)(=O)NC2CCS(=O)(=O)C2)cc1Cl (centres undefined),-1,-4,0,4,3,4
Cc1ccc(-c2csc(NC(=O)CSC3=NCCS3)n2)cc1,25*,-19,0,-6,16,-14
CN(C)CCCN1C(=O)c2cccc3c([N+](=O)[O-])ccc(c23)C1=O,13,21,0,-3,68*,18
CN(Cc1ccccn1)C(=O)C1CCC(=O)N(CCc2ccc(Cl)cc2)C1 (centres undefined),-10,-17,0,0,8,-10
C=C(C)COc1ccc(-c2n[nH]c(C)c2-c2ccc(OC)c(OC)c2)c(O)c1,55*,-15,-1,-12,33,-20
COc1ccc(C2C=C(c3ccc(Br)cc3)Nc3nc(N4C(=O)CCC4=O)nn32)cc1 (centres undefined),33*,-13,0,-7,17,4
CN1CCN(S(=O)(=O)c2ccc(Sc3nc4ccccc4[nH]3)c3nsnc23)CC1,-7,-36,3,19,163*,-11
Cc1ccc(S(=O)(=O)NN=CC2(c3ccccc3)CC2)cc1,-5,/,0,42*,/,/
COc1ccc(C(=O)NCCOc2ccccc2Cl)c(OC)c1OC,-20,-14,4,13,-6,1
O=C(c1cc(COc2ccc3ncccc3c2)on1)N1CCC[C@H]1CO,16,-5,15,-8,27,20
COc1ccc(C(=O)C2CCCN(Cc3ccc4nonc4c3)C2)c(OC)c1 (centres undefined),9,-19,2,-9,6,-10
O=C(c1cccc(S(=O)(=O)N2CCCC2)c1)c1nnc(-c2ccncc2)o1,-14,-9,3,18,43*,-2
CCCCn1cc(S(=O)(=O)c2ccccc2)c(=O)c2cc(C)ccc21,-15,-36,0,3,21,-15
Cc1c(C(=O)NCc2ccc(C(F)(F)F)cc2)sc(=O)n1Cc1cccc(F)c1,16,/,23*,14,/,/
COc1ccc(C(c2c(C)[nH]n(-c3ccccc3)c2=O)c2c(C)[nH]n(-c3ccccc3)c2=O)cc1OC,0,-1,15*,28,27,-3
CCOC(=O)c1c(C)oc2c1c(C(c1cccnc1)N1CCOCC1)c(O)c1ccccc12 (centres undefined),1,7,0,9,73*,3
Cc1ccc2nsnc2c1S(=O)(=O)NCc1ccc2c(c1)OCO2,-13,-36,1,15,44*,2
SMILES,CHO-K1 Ca antag,OX1R antag-1,CHO-K1 Ca ag,CHO-K1 Ca PAM,OX1R antag-2,CHO parental Ca
Cc1ccc(S(=O)(=O)Nc2ccc3c4c(cccc24)CC3)c(C)c1,-21,-12,0,27,40,-15
Cc1nc2ccccc2n1Cc1ccccc1Br,15,4,23*,-9,24,0
O=C(NCc1ccccc1)c1cccc(COc2cc(Cl)ccc2Cl)c1,-7,-25,1,25,48,-21
COC(=O)c1ccc(CSc2ncnc3ccccc23)o1,25*,-10,0,-6,17,1
CS(=O)(=O)N1CCC(Oc2cccc(C(=O)NCCCC3CCCC3)c2)CC1,6,-9,7,-15,39,-15
CCCC(=O)Nc1cccc(NC(=O)c2ccc([N+](=O)[O-])cc2Cl)c1,-2,-23,8,22,62*,-8
Cc1ccc(C)c(S(=O)(=O)N2CCN(C(=O)c3ccc(OCc4c(C)noc4C)cc3)CC2)c1,-7,-22,3,-3,27,-20
Cc1ccccc1NS(=O)(=O)c1ccc(C(=O)NCCCN2CCCC2=O)cc1,15,1,1,-22,14,-10
CC(C)(C)C1CCC2(CC1)C(C#N)=C(SCC(=O)Nc1ccccc1)NC(=O)C2C#N (centres undefined),27*,20,10,-1,33,11
CCNC(=O)NC(=O)COC(=O)C1CSC2(C)CCC(=O)N12 (centres undefined),3,-5,0,3,1,-2
O=C(Nc1c(F)cccc1F)c1cnc(N2CCN(c3ccccn3)CC2)c2ccccc12,30*,-27,5,-9,26,-15
O=C(CN1C(=O)NC(c2ccc(F)cc2)C1=O)NC1CCCCC1 (centres undefined),-4,-1,0,1,5,-10
C=CCC1NS(=O)(=O)O[C@H](CCCC)[C@@H]1O (some centres undefined),-8,-14,0,13,13,-4
CC(=O)Nc1nc(-c2ccc3c(c2)CCN3C(=O)C2CC2)c(C)s1,-7,-11,-1,-3,48*,-10
O=C(Nc1cccc2cccnc12)c1ccc2c(c1)OCCO2,-6,11,1,3,67*,-10
CS(=O)(=O)N(CC(=O)N1CCCC1)Cc1ccc(Cl)c(Cl)c1,-9,-1,0,12,7,-7
[O-][n+]1c(/C=C/c2ccccc2)ccc2ccccc21,-8,/,1,13,/,/
CN1CCCCC1(C)C(=O)NCc1ccc(C(C)(C)C)cc1 (centres undefined),8,/,0,2,/,/
C/C(=N\O)C(C)(C)Nc1ccccc1F,-2,-2,0,6,1,-5
O=C(O)C1CCC(CNS(=O)(=O)c2ccccc2)CC1 (centres undefined),-11,-14,0,10,-5,-2
CCOc1ccccc1C1C(C#N)=C(N)Oc2cc(C)n(Cc3ccccn3)c(=O)c21 (centres undefined),32*,-4,-1,-7,12,-10

# Screens deposited in PubChem by The Scripps Research Institute Molecular Screening Center.
